Measured values: ChEMBL document CHEMBL4725347, “Discovery of a Monoiodo Aza-BODIPY Near-Infrared Photosensitizer: in vitro and in vivo Evaluation for Photodynamic Therapy” (J Med Chem, 2020)

Assays:
[1] = Absorption property of the compound in chloroform assessed as hypsochromic shift by measuring maximum absorption wavelength by UV-visible spectrophotometric method; assay type: physicochemical
Procedure, shortened: (§1)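 Electronic absorption spectra recorded by UV-visible spectrophotometry at room temperature. Solvents were chloroform, isopropanol, acetonitrile, DMF, and PBS buffer containing 1% Cremophor EL/1,2-propanediol (10:3, v:v). Chloroform data were referenced to the non-halogenated parent dye.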

[2] = Absorption property of the compound in chloroform assessed as absorption coefficient by UV-visible spectrophotometric method; assay type: physicochemical; procedure, shortened: as §1
[3] = Emission property of the compound in chloroform assessed as maximum emission wavelength by fluorescence spectrophotometric method; assay type: physicochemical
Procedure, shortened: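 Fluorescence spectrum recorded in chloroform by fluorescence spectrophotometer at room temperature.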

[4] = Induction of singlet oxygen generation in N,N-dimethylformamide assessed as relative rate of DPBF degradation to MB at 1 uM irradiated with 90 mW/cm2 halogen light; assay type: functional
Procedure, shortened: (§2)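 Singlet oxygen generation measured with 1,3-diphenylisobenzofuran (DPBF) as scavenger. The decrease in DPBF absorbance at 411 nm was monitored over time during light irradiation, and the photodegradation rate was calculated.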

[5] = Dark toxicity in human HeLa cells assessed as reduction in cell viability after 3 hrs by MTT assay; assay type: cell-based
Procedure, shortened: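 Compound was formulated with Cremophor EL/1,2-propanediol in PBS, filtered, and its concentration confirmed by UV-Vis. HeLa cells in DMEM with 10% FBS at 37 °C, 5% CO2 were seeded at 3×10^3 cells/well and adhered overnight. Cells were exposed to graded concentrations for 3 h without light, incubated 24 h, then MTT 0.5 mg/mL for 4 h; formazan dissolved in DMSO, A490 read.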

HeLa = assay: Phototoxicity against human HeLa cells assessed as reduction in cell viability preincubated for 3 hrs followed by 54 J/cm2 light irradiation and measured after 24 hrs by MTT assay; assay type: functional, cell-based; settings: light or radiation study
Procedure, shortened: (§3)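 PS formulated in PBS containing Cremophor EL/1,2-propanediol (10:3, v:v) after THF removal, filtered, with concentration confirmed by UV-Vis. Cells were grown in DMEM with 10% FBS and seeded at 3×10^3 per well overnight. They were incubated with PS for 3 h, irradiated at λ > 590 nm, kept 24 h at 37 °C, then given MTT (0.5 mg/mL, 4 h) with DMSO solubilization and A490 read-out.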

[6] = Dark toxicity in human MCF7 cells assessed as reduction in cell viability after 3 hrs by MTT assay; assay type: cell-based
MCF7 = assay: Phototoxicity against human MCF7 cells assessed as reduction in cell viability preincubated for 3 hrs followed by 54 J/cm2 light irradiation and measured after 24 hrs by MTT assay; assay type: functional, cell-based; settings: MCF7, light or radiation study; procedure, shortened: as §3
[7] = Dark toxicity in human SW480 cells assessed as reduction in cell viability after 3 hrs by MTT assay; assay type: cell-based
SW480 = assay: Phototoxicity against human SW480 cells assessed as reduction in cell viability preincubated for 3 hrs followed by 54 J/cm2 light irradiation and measured after 24 hrs by MTT assay; assay type: functional, cell-based; settings: SW480, light or radiation study; procedure, shortened: as §3
[8] = Photostability of the compound in N,N-dimethylformamide assessed as compound degradation irradiated with 90 mW/cm2 light; assay type: physicochemical
[9] = Induction of singlet oxygen generation in isopropanol assessed as relative rate of DPBF degradation to MB at 1 uM irradiated with 90 mW/cm2 halogen light; assay type: functional; procedure, shortened: as §2
[10] = Induction of singlet oxygen generation in PBS containing 1% Cremophor EL/1,2-propanediol (10:3, v:v) system assessed as relative rate of DPBF degradation to MB at 1 uM irradiated with 90 mW/cm2 halogen light; assay type: functional; procedure, shortened: as §2
[11] = Photostability of the compound in acetonitrile assessed as compound degradation irradiated with 90 mW/cm2 light; assay type: physicochemical
[12] = Photostability of the compound in isopropanol assessed as compound degradation irradiated with 90 mW/cm2 light; assay type: physicochemical
[13] = Photostability of the compound in PBS containing 1% Cremophor EL/1,2-propanediol (10:3, v:v) system assessed as compound degradation irradiated with 90 mW/cm2 light; assay type: physicochemical; settings: buffer
[14] = Stability of the compound in acetonitrile assessed as compound degradation under dark condition; assay type: physicochemical
[15] = Stability of the compound in PBS containing 1% Cremophor EL/1,2-propanediol (10:3, v:v) system assessed as compound degradation under dark condition; assay type: physicochemical; settings: buffer
[16] = Absorption property of the compound in PBS containing 1% Cremophor EL/1,2-propanediol (10:3, v:v) system assessed as absorption coefficient by UV-visible spectrophotometric method; assay type: physicochemical; settings: buffer; procedure, shortened: as §1
[17] = Absorption property of the compound in isopropanol assessed as absorption coefficient by UV-visible spectrophotometric method; assay type: physicochemical; procedure, shortened: as §1
[18] = Absorption property of the compound in acetonitrile assessed as absorption coefficient by UV-visible spectrophotometric method; assay type: physicochemical; procedure, shortened: as §1
[19] = Absorption property of the compound in N,N-dimethylformamide assessed as absorption coefficient by UV-visible spectrophotometric method; assay type: physicochemical; procedure, shortened: as §1

Row | Activity [1] | Activity [2] | Activity [3] | SMILES | fold change (FC) [4] | IC50 at 3 h [5] | IC50 (HeLa) | IC50 at 3 h [6] | IC50 (MCF7) | IC50 at 3 h [7] | IC50 (SW480) | other results
1 | 658 nm | 83600 M⁻¹ cm⁻¹ | 685 nm | Cc1ccc(C2=[N+]3C(=Nc4c(-c5ccccc5)cc(-c5ccc(C)cc5)n4[B-]3(F)F)C(c3ccccc3)=C2Br)cc1 | 0.12 | > 50 µM | 7.2 µM | > 50 µM | 2.6 µM | > 50 µM | > 25 µM | 
2 | 688 nm | 99000 M⁻¹ cm⁻¹ | 725 nm | COc1ccc(C2=[N+]3C(=Nc4c(-c5ccccc5)cc(-c5ccc(OC)cc5)n4[B-]3(F)F)C(c3ccccc3)=C2)cc1 | 0.04 | > 50 µM | 11.6 µM | > 50 µM | 9.4 µM | > 50 µM | 12.1 µM | Stabilty [8]: Unstable; fold change (FC) [9]: 0.28; fold change (FC) [10]: 0.3; Stabilty [11]: Stable; Stabilty [12]: Stable; Stabilty [13]: Stable; Stabilty [14]: Unstable; Stabilty [15]: Unstable
3 | 682 nm | 104400 M⁻¹ cm⁻¹ | 709 nm | COc1ccc2c(c1)CCc1c(-c3ccccc3)c3n(c1-2)[B-](F)(F)[N+]1=C(c2ccc(C)cc2)C(Br)=C(c2ccccc2)C1=N3 | 0.14 | > 50 µM | 1.2 µM | > 50 µM | 8.1 µM | > 50 µM | 15.6 µM | 
4 | 659 nm | 89600 M⁻¹ cm⁻¹ | 690 nm | Cc1ccc(C2=[N+]3C(=Nc4c(-c5ccccc5)cc(-c5ccc(C)cc5)n4[B-]3(F)F)C(c3ccccc3)=C2I)cc1 | 0.26 | > 50 µM | 2.6 µM | > 50 µM | 1.2 µM | > 50 µM | 12.4 µM | 
5 | 662 nm | 92000 M⁻¹ cm⁻¹ | 688 nm | Cc1ccc(C2=[N+]3C(=Nc4c(-c5ccccc5)c(I)c(-c5ccc(C)cc5)n4[B-]3(F)F)C(c3ccccc3)=C2I)cc1 | 0.28 | > 50 µM | 13.4 µM | > 50 µM | 5.3 µM | > 50 µM | > 25 µM | 
6 | 658 nm | 79900 M⁻¹ cm⁻¹ | 685 nm | Cc1ccc(C2=[N+]3C(=Nc4c(-c5ccccc5)c(Br)c(-c5ccc(C)cc5)n4[B-]3(F)F)C(c3ccccc3)=C2Br)cc1 | 0.22 | > 50 µM | 4.3 µM | > 50 µM | 1.5 µM | > 50 µM | 16.1 µM | 

Second part, the molecule before the results:

Row | SMILES | Activity [1] | Activity [2] | Activity [3] | fold change (FC) [4] | IC50 at 3 h [5] | IC50 (HeLa) | IC50 at 3 h [6] | IC50 (MCF7) | IC50 at 3 h [7] | IC50 (SW480) | other results
7 | COc1ccc(C2=[N+]3C(=Nc4c(-c5ccccc5)c(Br)c(-c5ccc(OC)cc5)n4[B-]3(F)F)C(c3ccccc3)=C2I)cc1 | 679 nm | 76000 M⁻¹ cm⁻¹ | 720 nm | 0.65 | > 50 µM | 0.31 µM | > 50 µM | 0.42 µM | > 50 µM | 0.53 µM | Stabilty [8]: Unstable; Activity [16]: 34000 M⁻¹ cm⁻¹; Activity [17]: 59300 M⁻¹ cm⁻¹; Activity [18]: 59300 M⁻¹ cm⁻¹; Activity [19]: 59300 M⁻¹ cm⁻¹; fold change (FC) [9]: 6.8; fold change (FC) [10]: 2.3; Stabilty [11]: Stable; Stabilty [12]: Stable; Stabilty [13]: Stable; Stabilty [14]: Unstable; Stabilty [15]: Unstable
8 | Cc1ccc(C2=[N+]3C(=Nc4c(-c5ccccc5)c(I)c(-c5ccc(C)s5)n4[B-]3(F)F)C(c3ccccc3)=C2I)s1 | 732 nm | 91300 M⁻¹ cm⁻¹ | 768 nm | 0.36 | > 50 µM | > 25 µM | > 50 µM | 16.4 µM | > 50 µM | > 25 µM | 
9 | COc1ccc2c(c1)CCc1c(-c3ccccc3)c3n(c1-2)[B-](F)(F)[N+]1=C(c2cccs2)C(I)=C(c2ccccc2)C1=N3 | 695 nm | 81500 M⁻¹ cm⁻¹ | 740 nm | 0.37 | > 50 µM | 0.46 µM | > 50 µM | 0.75 µM | > 50 µM | 0.83 µM | 
10 | COc1ccc(C2=[N+]3C(=Nc4c(-c5ccccc5)c5c(n4[B-]3(F)F)-c3ccc(OC)cc3CC5)C(c3ccccc3)=C2I)cc1 | 689 nm | 101300 M⁻¹ cm⁻¹ | 725 nm | 1.2 | > 50 µM | 0.081 µM | > 50 µM | 0.14 µM | > 50 µM | 0.12 µM | 
11 | COc1ccc(C2=[N+]3C(=Nc4c(-c5ccccc5)c5c(n4[B-]3(F)F)-c3ccc(OC)cc3CC5)C(c3ccccc3)=C2Br)cc1 | 692 nm | 90300 M⁻¹ cm⁻¹ | 724 nm | 0.17 | > 50 µM | 0.83 µM | > 50 µM | 4.5 µM | > 50 µM | 1.9 µM | 
12 | COc1ccc2c(c1)CCc1c(-c3ccccc3)c3n(c1-2)[B-](F)(F)[N+]1=C(c2ccc(C)cc2)C(I)=C(c2ccccc2)C1=N3 | 682 nm | 110000 M⁻¹ cm⁻¹ | 709 nm | 0.25 | > 50 µM | 0.11 µM | > 50 µM | 0.41 µM | > 50 µM | 0.66 µM | 
13 | Cc1ccc(C2=[N+]3C(=Nc4c(-c5ccccc5)cc(-c5ccc(C)s5)n4[B-]3(F)F)C(c3ccccc3)=C2I)s1 | 732 nm | 71700 M⁻¹ cm⁻¹ | 766 nm | 0.32 | > 50 µM | 15.6 µM | > 50 µM | 7.7 µM | > 50 µM | 20.6 µM | 
14 | COc1ccc2c(c1)CCc1c(-c3ccccc3)c3n(c1-2)[B-](F)(F)[N+]1=C(c2ccc(C)s2)C(Br)=C(c2ccccc2)C1=N3 | 714 nm | 73700 M⁻¹ cm⁻¹ | 753 nm | 0.14 | > 50 µM | 22.6 µM | > 50 µM | > 25 µM | > 50 µM | > 25 µM | 
15 | COc1ccc2c(c1)CCc1c(-c3ccccc3)c3n(c1-2)[B-](F)(F)[N+]1=C(c2ccc(C)s2)C(I)=C(c2ccccc2)C1=N3 | 716 nm | 76900 M⁻¹ cm⁻¹ | 756 nm | 0.42 | > 50 µM | 12.3 µM | > 50 µM | 16.6 µM | > 50 µM | 21.4 µM | 
